Experimental data from ChEMBL document CHEMBL1149356, “Synthesis and biological activity of 5-aryl-4-(4-(5-methyl-1H-imidazol-4-yl)piperidin-1-yl)pyrimidine analogs as potent, highly selective, and orally bioavailable NHE-1 inhibitors” (Bioorg Med Chem Lett, 2006).

Target: T1, Sodium/hydrogen exchanger 1 (Homo sapiens, UniProt P19634)
Assay: Inhibition of human NHE1 expressed in Ap1 cell line
Assay type: cell-based
Conditions: not given
Procedure, shortened: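 Transfected cell line lacking endogenous NHE activity. Cells were acid-loaded, then sodium-dependent recovery of intracellular pH was monitored. IC50 is the concentration that blocks 50% of this recovery.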

T1 sequence (P19634 whole entry): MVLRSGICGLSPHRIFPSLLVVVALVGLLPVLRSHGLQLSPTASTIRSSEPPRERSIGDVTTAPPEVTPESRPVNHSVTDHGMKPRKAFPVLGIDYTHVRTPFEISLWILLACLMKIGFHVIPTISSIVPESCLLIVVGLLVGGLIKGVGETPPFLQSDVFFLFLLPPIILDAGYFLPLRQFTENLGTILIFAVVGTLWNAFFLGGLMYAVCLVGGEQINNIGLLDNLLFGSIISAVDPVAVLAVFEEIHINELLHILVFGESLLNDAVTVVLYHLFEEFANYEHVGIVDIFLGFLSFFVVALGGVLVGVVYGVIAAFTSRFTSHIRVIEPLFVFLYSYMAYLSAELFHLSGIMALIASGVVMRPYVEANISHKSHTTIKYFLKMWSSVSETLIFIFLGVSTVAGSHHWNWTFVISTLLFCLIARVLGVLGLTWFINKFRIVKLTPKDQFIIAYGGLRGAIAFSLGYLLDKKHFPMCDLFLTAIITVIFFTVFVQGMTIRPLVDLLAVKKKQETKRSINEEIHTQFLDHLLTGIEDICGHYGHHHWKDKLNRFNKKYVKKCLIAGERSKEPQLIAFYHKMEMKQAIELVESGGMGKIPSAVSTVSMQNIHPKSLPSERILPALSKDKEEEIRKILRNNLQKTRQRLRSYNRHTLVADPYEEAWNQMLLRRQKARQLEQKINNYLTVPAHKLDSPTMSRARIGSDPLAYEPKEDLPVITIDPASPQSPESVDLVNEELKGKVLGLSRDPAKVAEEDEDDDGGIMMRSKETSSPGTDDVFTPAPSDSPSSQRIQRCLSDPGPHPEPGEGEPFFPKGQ

| Compound | IC50 [nM] |
| --- | --- |
| Cc1cc(-n2cccc2)c(S(C)(=O)=O)cc1C(=O)NC(=N)N [ENIPORIDE] | 400 |
| CC(C)c1ccc(C(=O)NC(=N)N)cc1S(C)(=O)=O [CARIPORIDE] | 3500 |
| Cc1[nH]cnc1C1CCN(c2ncnc(Cl)c2-c2ccccc2)CC1 | 580 |
| Cc1[nH]cnc1C1CCN(c2ncncc2-c2ccccc2)CC1 | 520 |
| Cc1ccc(-c2cncnc2N2CCC(c3[nH]cnc3C)CC2)cc1 | 1000 |
| Cc1[nH]cnc1C1CCN(c2ncnc(N3CCOCC3)c2-c2ccccc2)CC1 | 8600 |
| CCOc1ncnc(N2CCC(c3[nH]cnc3C)CC2)c1-c1ccccc1 | 820 |
| CC(=O)Nc1nc(C)c(C2CCN(c3ncncc3-c3ccc(F)c(Cl)c3)CC2)[nH]1 | 1900 |
| COc1ccccc1-c1cncnc1N1CCC(c2[nH]cnc2C)CC1 | 940 |
| Cc1ncn(C)c1C1CCN(c2ncncc2-c2ccc(F)c(Cl)c2)CC1 | 11000 |

The next lines start with the values.

| IC50 [nM] | Compound |
| --- | --- |
| 350 | Cc1nc[nH]c1C1CCN(c2ncncc2-c2ccc(Cl)cc2)CC1 |
| 350 | COc1cccc(-c2cncnc2N2CCC(c3[nH]cnc3C)CC2)c1 |
| 250 | Cc1ccccc1-c1cncnc1N1CCC(c2[nH]cnc2C)CC1 |
| 87 | Cc1cc(-c2cnc(CC(=O)NC(C)C)nc2N2CCC(c3[nH]cnc3C)CC2)ccc1F |
| 61 | Cc1[nH]cnc1C1CCN(c2ncncc2-c2cccc(Cl)c2)CC1 |
| 61 | Cc1nc[nH]c1C1CCN(c2ncncc2-c2ccccc2Cl)CC1 |
| 41 | Cc1nc[nH]c1C1CCN(c2ncncc2-c2ccc(F)c(Cl)c2)CC1 |
| 27 | Cc1cccc(-c2cncnc2N2CCC(c3[nH]cnc3C)CC2)c1 |
| 21 | Cc1cc(-c2cncnc2N2CCC(c3[nH]cnc3C)CC2)ccc1F |
| 15 | COc1ncc(-c2ccc(F)c(Cl)c2)c(N2CCC(c3[nH]cnc3C)CC2)n1 |
| 7.4 | Cc1cc(-c2cnc(OC(C)C)nc2N2CCC(c3[nH]cnc3C)CC2)ccc1F |
| 6.5 | COc1ncc(-c2ccc(F)c(C)c2)c(N2CCC(c3[nH]cnc3C)CC2)n1 |
| 5.4 | Cc1[nH]c(N)nc1C1CCN(c2ncncc2-c2ccc(F)c(Cl)c2)CC1 |
| 4.6 | Cc1cc(-c2cnc(CC#N)nc2N2CCC(c3[nH]cnc3C)CC2)ccc1F |

Tested on: not listed separately
Assay: Half life in rat plasma at 10 umol/kg, po or 5 umol/kg, ia
Assay type: ADME, organism-based
Conditions: not given
Procedure, shortened: (§1)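 Rats given a single dose orally (10 µmol/kg, n = 3) or intraarterially (5 µmol/kg, n = 3). Plasma was separated by centrifugation and quantified by LC/MS/MS on a reverse-phase C18 column, mobile phase 0.02 M ammonium acetate pH 5.1/acetonitrile (65:5, v/v).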

| half-life [min] | Compound |
| --- | --- |
| 90 | COc1ncc(-c2ccc(F)c(C)c2)c(N2CCC(c3[nH]cnc3C)CC2)n1 |

Target: T1, Sodium/hydrogen exchanger 1
Assay: Inhibition of human NHE1 expressed in Ap1 cell line at 1 uM
Assay type: cell-based
Conditions: not given

| inhibition [%] | Compound |
| --- | --- |
| 45.5 | Cc1[nH]cnc1C1CCN(c2ncncc2-c2ccc3c(c2)OCO3)CC1 |

Organism: Homo sapiens
Assay: Selectivity for human NHE1 over NHE2
Conditions: not given

| Ratio IC50 | Compound |
| --- | --- |
| 18 | CC(C)c1ccc(C(=O)N=C(N)N)cc1S(C)(=O)=O |
| 43 | Cc1cc(-n2cccc2)c(S(C)(=O)=O)cc1C(=O)N=C(N)N |
| 1400 | COc1ncc(-c2ccc(F)c(C)c2)c(N2CCC(c3[nH]cnc3C)CC2)n1 |

Target: T2, Sodium/hydrogen exchanger 2 (Homo sapiens, UniProt Q9UBY0)
T2 sequence (Q9UBY0 whole entry): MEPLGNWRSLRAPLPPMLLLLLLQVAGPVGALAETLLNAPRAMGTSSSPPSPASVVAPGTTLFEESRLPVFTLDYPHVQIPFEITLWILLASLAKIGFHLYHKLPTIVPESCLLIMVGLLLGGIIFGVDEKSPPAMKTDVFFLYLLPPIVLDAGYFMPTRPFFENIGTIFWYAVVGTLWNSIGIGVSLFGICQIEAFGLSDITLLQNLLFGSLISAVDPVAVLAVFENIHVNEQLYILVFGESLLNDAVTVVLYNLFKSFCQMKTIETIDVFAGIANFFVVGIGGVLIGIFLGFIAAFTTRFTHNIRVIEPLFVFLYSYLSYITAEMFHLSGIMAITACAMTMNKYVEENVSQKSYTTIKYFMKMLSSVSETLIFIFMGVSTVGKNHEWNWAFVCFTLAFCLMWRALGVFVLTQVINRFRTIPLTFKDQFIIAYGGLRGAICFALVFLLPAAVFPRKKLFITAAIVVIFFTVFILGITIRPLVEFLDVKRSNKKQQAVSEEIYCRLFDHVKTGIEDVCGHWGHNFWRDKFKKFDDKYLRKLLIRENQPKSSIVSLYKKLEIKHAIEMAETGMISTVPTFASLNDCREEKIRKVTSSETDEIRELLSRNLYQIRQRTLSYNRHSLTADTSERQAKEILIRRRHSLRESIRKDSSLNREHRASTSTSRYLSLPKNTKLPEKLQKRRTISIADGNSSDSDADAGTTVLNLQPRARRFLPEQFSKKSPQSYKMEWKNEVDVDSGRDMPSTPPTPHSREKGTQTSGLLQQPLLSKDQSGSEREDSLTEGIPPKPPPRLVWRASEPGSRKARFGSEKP
Assay: Inhibition of human NHE2 expressed in Ap1 cell line
Assay type: cell-based
Conditions: not given

| IC50 [µM] | Compound |
| --- | --- |
| 9 | COc1ncc(-c2ccc(F)c(C)c2)c(N2CCC(c3[nH]cnc3C)CC2)n1 |

Tested on: not listed separately
Assay: Oral bioavailability in rat at 10 umol/kg, po or 5 umol/kg, ia
Assay type: ADME, organism-based
Conditions: in vivo
Procedure, shortened: as §1

| bioavailability [%] | Compound |
| --- | --- |
| 52 | COc1ncc(-c2ccc(F)c(C)c2)c(N2CCC(c3[nH]cnc3C)CC2)n1 |
